Data: ChEMBL document CHEMBL4699650, “SAR Investigation and Discovery of Water-Soluble 1-Methyl-1,4-dihydroindeno[1,2-c]pyrazoles as Potent Tubulin Polymerization Inhibitors” (J Med Chem, 2020)
pIC50: −log10 of the molar value. Active and inactive are the calls of the source. No cut-off for these calls is given here.

Legend:
[1] = Inhibition of porcine brain tubulin polymerization measured every 60 sec for 60 mins in presence of GTP by fluorescence assay; set-up: species or system Sus scrofa
Method in brief: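 Fluorescence kit assay using 2 mg/mL porcine brain tubulin with 2 mM MgCl₂, 0.5 mM EGTA, 1 mM GTP and 15% glycerol. Compound at various concentrations preincubated 1 min at 37 °C before adding the tubulin mix. Read at ex 355/em 460 nm every 60 s for 60 min. IC50 is the concentration giving 50% inhibition at 60 min; mean ± SD of ≥3 independent experiments.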

A549 = assay: Antiproliferation activity against human A549 cells assessed as cell growth inhibition measured after 72 hrs by MTT assay; type: functional
Method in brief: (§1)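 Cells grown in RPMI-1640 with 10% FBS at 37 °C, 5% CO2, seeded at 4−7 × 10³ cells/well and left to adhere overnight. Exposed to a range of concentrations for 72 h, then MTT (2.5 mg/mL stock) added for 4 h. Formazan dissolved in DMSO and absorbance read at 570 nm. GI50 taken as the concentration giving 50% growth inhibition, reported as mean ± SD of at least three independent experiments.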

HepG2 [2] = assay: Antiproliferation activity against human HepG2 cells assessed as cell growth inhibition measured after 72 hrs by MTT assay; type: functional; method in brief: as §1
HCT-116 = assay: Antiproliferation activity against human HCT116 cells assessed as cell growth inhibition measured after 72 hrs by MTT assay; type: functional; method in brief: as §1
[3] = molecular target: Tubulin beta (Homo sapiens) (UniProt P68371+Q9H4B7+Q13509+P04350+Q3ZCM7+P07437+Q13885+Q9BVA1+Q9BUF5+A6NNZ2); assay: Inhibition of N,N'-Ethylenebis(iodoacetamide) binding to beta-tubulin in human HepG2 cells assessed as reduction in EBI/beta-tubulin adduct formation at 5 uM preincubated for 2 hrs followed by EBI addition and measured after 1.5 hrs by Western blot analysis; type: cell-based; details: time 3.5 hrs
Method in brief: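 HepG2 seeded 5 × 10⁵ cells/well, adhered overnight. Lysate protein (20 μg) run on 10% polyacrylamide gel on ice and transferred to PVDF. Probed with anti-β-tubulin 16 h at 4 °C, then HRP secondary. Chemiluminescence detection.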

HepG2 [4] = assay: Induction of apoptosis in human HepG2 cells assessed as PARP cleavage at 20 nM incubated for 24 hrs by western blot analysis; type: functional, cell-based
Method in brief: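 Lysates (20 μg protein) run on 10% polyacrylamide gel, transferred to PVDF, blocked in 5% nonfat milk, probed overnight at 4 °C for cleaved PARP. HRP secondary, ECL detection, densitometry; one-way ANOVA with Dunnett's test vs control.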

[5] = Cytotoxicity against human L02 cells assessed as assessed as cell growth inhibition measured after 72 hrs by MTT assay; type: cell-based
Method in brief: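 LO2 normal liver cells cultured in RPMI-1640/10% FBS at 37 °C, 5% CO2 and seeded at 4−7 × 10³ cells/well. Graded concentrations applied for 72 h, then MTT readout at 570 nm. GI50 is the concentration giving 50% growth inhibition, mean ± SD of at least three independent experiments.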

[6] = Resistance index, ratio of GI50 for antiproliferation activity against human A549/Taxol cells to GI50 for antiproliferation activity against human A549 cells assessed as cell growth inhibition measured after 72 hrs by MTT assay
[7] = Selectivity index, ratio of GI50 for cytotoxicity against human L02 cells to GI50 for antiproliferation activity against human HepG2 cells assessed as cell growth inhibition measured after 72 hrs by MTT assay; type: toxicity, cell-based; details: L02 cells and HepG2 cells, read-out: RatioGI50
Method in brief: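 MTT assay: cells seeded 4–7 × 10³/well, adhered overnight, exposed to a concentration series for 72 h. MTT (2.5 mg/mL stock) added for 4 h, crystals dissolved in DMSO, absorbance read at 570 nm. GI50 is mean ± SD of ≥3 independent experiments. Selectivity = GI50 on normal LO2 / GI50 on HepG2. Resistance fold = GI50 on resistant cells / GI50 on sensitive cells.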

[8] = Antiproliferation activity against human A549/Taxol cells assessed as cell growth inhibition measured after 72 hrs by MTT assay; type: functional; method in brief: as §1
HepG2 [9] = assay: Inhibition of cell migration in human HepG2 cells at 10 nM measured after 24 hrs by inverted light microscopy method based wound healing assay relative to control; type: functional
Method in brief: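 Confluent HepG2 monolayer (seeded 3 × 10⁵ cells/well) scratched with a pipette tip and washed with PBS. Incubated in serum-free DMEM with compound at 2.5, 5 or 10 nM for 24 h; CA-4 run in parallel, DMSO as vehicle. Wound imaged at 0 and 24 h by inverted microscope and compared with control.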

SMILES	pIC50 [1]	GI50 (A549)	GI50 (HepG2 [2])	GI50 (HCT-116)	inhibition [3]	Activity (HepG2 [4])	GI50 at 72 h [5]	RatioGI50 [6]	selectivity ratio at 72 h [7]	GI50 [8]	inhibition at 0.01 µM (HepG2 [9])
CCOc1cc2c(cc1OCC(=O)NC)-c1c(c(Nc3cccc(C#N)c3)nn1C)C2	< 4.70	2040 nM	97.3 nM	819 nM	–	–	–	–	–	–	–
CCOc1cc2c(cc1OCC(=O)NC)-c1c(c(Nc3cccc(C(=O)OC)c3)nn1C)C2	5.20	78.1 nM	10.2 nM	37.1 nM	–	–	–	–	–	–	–
CCOc1cccc(Nc2nn(C)c3c2Cc2cc(OCC)c(OCC(N)=O)cc2-3)n1	5.39	62.5 nM	17.1 nM	19 nM	–	–	–	–	–	–	–
CCCOc1cc2c(cc1OCC)Cc1c(Nc3cccc(OCC)c3)nn(C)c1-2	4.84	512 nM	397 nM	129 nM	–	–	–	–	–	–	–
CCOc1cc2c(cc1OCC(N)=O)-c1c(c(Nc3cccc(C(=O)NC)c3)nn1C)C2	< 4.70	13100 nM	642 nM	2100 nM	–	–	–	–	–	–	–
CCOc1cccc(Nc2nn(C)c3c2Cc2cc(OCc4ccc(OC)cc4)c(OCC(N)=O)cc2-3)c1	< 4.70	3080 nM	3070 nM	16600 nM	–	–	–	–	–	–	–
CCOc1cc2c(cc1OCCCN)-c1c(c(Nc3cccc(C#N)c3)nn1C)C2	5.24	20.8 nM	3.8 nM	6.4 nM	–	–	–	–	–	–	–
CCOC(=O)c1cccc(Nc2nn(C)c3c2Cc2cc(OCC)c(OCC(N)=O)cc2-3)c1	5.41	12 nM	3.4 nM	4.5 nM	–	–	–	–	–	–	–
CC[C@]1(O)C[C@H]2CN(CCc3c([nH]c4ccccc34)[C@@](C(=O)OC)(c3cc4c(cc3OC)N(C=O)[C@H]3[C@@](O)(C(=O)OC)[C@H](OC(C)=O)[C@]5(CC)C=CCN6CC[C@]43[C@@H]65)C2)C1	–	–	–	–	inactive	–	–	–	–	–	–
CCOc1cc2c(cc1OCCCO)-c1c(c(Nc3cccc(C(=O)OC(C)C)c3)nn1C)C2	5.11	164 nM	36.7 nM	103 nM	–	–	–	–	–	–	–
COc1cc2c(c(OC)c1OC)-c1ccc(OC)c(=O)cc1[C@@H](NC(C)=O)CC2	–	–	–	–	–	Active	–	–	–	–	–
CCOc1cc2c(cc1OCCCO)-c1c(c(Nc3cccc(C#N)c3)nn1C)C2	5.04	176 nM	42.9 nM	151 nM	–	–	–	–	–	–	–
CCOc1cc2c(cc1OCC(N)=O)-c1c(c(Nc3cccc(C(=O)OC(C)C)c3)nn1C)C2	5.10	121 nM	25.3 nM	36.4 nM	–	–	–	–	–	–	–
CCCOc1cc2c(cc1OCC(N)=O)Cc1c(Nc3cccc(OCC)c3)nn(C)c1-2	< 4.70	25400 nM	1960 nM	1140 nM	–	–	–	–	–	–	–
CCOc1cccc(Nc2nn(C)c3c2Cc2cc(OCC)c(OCC(=O)O)cc2-3)c1	< 4.70	8660 nM	1640 nM	1270 nM	–	–	–	–	–	–	–
CCOc1ccc(Nc2nn(C)c3c2Cc2cc(OCC)c(OCC(N)=O)cc2-3)cc1	< 4.70	15000 nM	1910 nM	4310 nM	–	–	–	–	–	–	–
CCCCOc1cc2c(cc1OCC(N)=O)-c1c(c(Nc3cccc(OCC)c3)nn1C)C2	< 4.70	19900 nM	2760 nM	4770 nM	–	–	–	–	–	–	–
CCOc1cc2c(cc1OCCCO)-c1c(c(Nc3cccc(C(=O)CC)c3)nn1C)C2	5.28	38.2 nM	13.6 nM	24.5 nM	–	–	–	–	–	–	–

SMILES	pIC50 [1]	GI50 (A549)	GI50 (HepG2 [2])	GI50 (HCT-116)	inhibition [3]	Activity (HepG2 [4])	GI50 at 72 h [5]	RatioGI50 [6]	selectivity ratio at 72 h [7]	GI50 [8]	inhibition at 0.01 µM (HepG2 [9])
CCOc1cccc(Nc2nn(C)c3c2Cc2cc(OCC)c(OCCCO)cc2-3)c1	5.24	94.4 nM	15.7 nM	10.4 nM	–	–	–	–	–	–	–
CCOc1cc2c(cc1OCCCO)-c1c(c(Nc3cccc(C(=O)OC)c3)nn1C)C2	5.23	8.1 nM	7.1 nM	12.3 nM	–	–	–	–	–	–	–
CC(=O)O[C@H]1C(=O)[C@@]2(C)[C@H]([C@H](OC(=O)c3ccccc3)[C@]3(O)C[C@H](OC(=O)[C@H](O)[C@@H](NC(=O)c4ccccc4)c4ccccc4)C(C)=C1C3(C)C)[C@]1(OC(C)=O)CO[C@@H]1C[C@@H]2O [PACLITAXEL]	–	–	–	–	–	–	30.8 nM	246	12	935 nM	–
CCOc1cccc(Nc2nn(C)c3c2Cc2cc(OCC)c(OCCCNC(C)=O)cc2-3)c1	< 4.70	935 nM	364 nM	197 nM	–	–	–	–	–	–	–
CCOc1cc2c(cc1OCC(N)=O)-c1c(c(Nc3cccc(C#N)c3)nn1C)C2	5.00	166 nM	66.9 nM	361 nM	–	–	–	–	–	–	–
CCOc1cccc(Nc2nn(C)c3c2Cc2cc(OC)c(OCC(N)=O)cc2-3)c1	4.87	19.6 nM	15 nM	26.5 nM	–	–	–	–	–	–	–
CCCOc1cc2c(cc1OCC(N)=O)-c1c(c(Nc3cccc(OCC)c3)nn1C)C2	4.96	426 nM	55.6 nM	230 nM	–	–	–	–	–	–	–
CCNc1cccc(Nc2nn(C)c3c2Cc2cc(OCC)c(OCC(N)=O)cc2-3)c1	4.97	356 nM	107 nM	432 nM	–	–	–	–	–	–	–
CCOc1cccc(Nc2nn(C)c3c2Cc2cc(OCC)c(OCCCO)cc2-3)n1	5.30	72 nM	15.5 nM	27.1 nM	–	–	–	–	–	–	–
CCOC(=O)c1cccc(Nc2nn(C)c3c2Cc2cc(OCC)c(OCCCO)cc2-3)c1	5.46	5.3 nM	3.3 nM	7.7 nM	–	–	–	–	–	–	–
CCOc1cc2c(cc1OCC(N)=O)-c1c(c(Nc3cccc(C(=O)CC)c3)nn1C)C2	5.39	21.4 nM	9.2 nM	27 nM	–	–	–	–	–	–	–
CCOc1cc2c(cc1OCCCN)-c1c(c(Nc3cccc(C(=O)CC)c3)nn1C)C2	5.51	7.6 nM	2.1 nM	4 nM	–	–	–	–	–	–	–
COc1ccc(/C=C\c2cc(OC)c(OC)c(OC)c2)cc1O [COMBRETASTATIN A4]	5.64	4.8 nM	6.1 nM	2.4 nM	–	–	333 nM	4	55	20.4 nM	47%
CCOc1cc2c(cc1OCCCO)-c1c(c(Nc3cccc(C(=O)NC)c3)nn1C)C2	< 4.70	1340 nM	2350 nM	1480 nM	–	–	–	–	–	–	–
CCOc1cccc(Nc2nn(C)c3c2Cc2cc(O)c(OCC(N)=O)cc2-3)c1	< 4.70	15200 nM	5330 nM	4660 nM	–	–	–	–	–	–	–
CCOc1cc2c(cc1OCC(N)=O)-c1c(c(Nc3cccc(C(=O)OC)c3)nn1C)C2	5.35	3 nM	4.3 nM	9.7 nM	–	–	–	–	–	–	–
CCOc1cc2c(cc1OCCCO)-c1c(c(Nc3cccc(C(=O)O)c3)nn1C)C2	< 4.70	18300 nM	> 20000 nM	5380 nM	–	–	–	–	–	–	–
